Converted amounts (≈) assume the structure as drawn.

The nature of data set [1]: Therapeutic index, ratio of CC50 for human U937 cells to MIC90 for Candida albicans ATCC 10261. The format is cell-based, U-937. In a few lines: (§1)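 Therapeutic index calculated as CC50 in the given cell line divided by MIC90.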
The subject of another data set is Candida parapsilosis. The experiment in a line: Antifungal activity against Candida parapsilosis ATCC 22019 at 35 degC after 48 hrs by broth microdilution test. It counts as functional. The following applies: Lodderomyces parapsilosis, ATCC 22019, 48 h; for MFC: read-out: MFC; for MIC: read-out: MIC. A digest of the protocol:
(§2)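 Broth microdilution per NCCLS M27-A2. Stocks in 100% DMSO, diluted in RPMI 1640 with 0.165 M MOPS at pH 7.0; final range 0.25–128 µg/mL. Inoculum 1000–5000 cells/mL from SDA subcultures. […] C. parapsilosis ATCC22019 served as QC strain.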
A general note: In broth dilution the organism is exposed to a series of concentrations in liquid medium.

Data set [2] has as its system Arthrodermataceae. The data set is described as follows: Antifungal activity against dermatophytes at 28 degC after 7 days by broth microdilution test. The format is functional. The conditions noted are these: 168 h. In a few lines:
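Ten clinical isolates (two M. canis, five M. gypseum, three T. mentagrophytes) tested by NCCLS M38-A broth microdilution in MOPS-buffered RPMI 1640, pH 7.0, over 0.25–128 µg/mL. Conidial/hyphal suspension from PDA slants (28 °C, 7 days) adjusted to 65–70% transmittance at OD530, then diluted 1:50.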

Data set [3] relates to Arthrodermataceae. The data set is described as follows: Antifungal activity against dermatophytes at 28 degC after 48 to 96 hrs by broth microdilution test.
The nature of data set [4]: Cytotoxicity against human K562 cells after assessed as reduction of cell viability 24 hrs by MTT assay. It counts as cell-based. A digest of the protocol:
(§3)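 U937 and K562 cells, from ATCC, plated at 5 × 10^4/mL in phenol-red-free RPMI-1640 with 20% FBS and penicillin/streptomycin. Compounds added 2 h later at 25–100 µg/mL, then 24 h at 37 °C. MTT at 1 mg/mL for 3 h, formazan dissolved in isopropanol with 0.1 N HCl, absorbance read at 570 nm. CC50 is the concentration reducing viability by 50% versus the drug-free control.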
(In general: Tetrazolium dyes change colour on reduction, which living cells bring about.)

A short description of data set [5]: Cytotoxicity against human U937 cells assessed as reduction of cell viability after 24 hrs by MTT assay. It counts as cell-based, U-937. In a few lines:
as §3

Data set [6] relates to Arthrodermataceae. The data set is described as follows: Antifungal activity against dermatophytes at 28 degC after 5 days by broth microdilution test. The following applies: for MFC: Arthrodermataceae.
Data set [7] concerns Candida albicans. The experiment in a line: Antifungal activity against Candida albicans ATCC 10261 at 35 degC after 48 hrs by broth microdilution test. The format is functional. The following applies: Candida albicans, ATCC 10261, 48 h; for MIC: read-out: MIC; for MIC50: read-out: MIC50; for MIC90: read-out: MIC90. In a few lines:
as §2

Data set [8] is described as follows: Therapeutic index, ratio of CC50 for human K562 cells to MIC90 for Candida albicans ATCC 10261. The format is cell-based. A digest of the protocol:
as §1

Data set [9] concerns Candida albicans. The data set is described as follows: Antifungal activity against Candida albicans ATCC 10261 at 35 degC after 48 to 96 hrs by broth microdilution test. The format is functional. The conditions noted are these: for MFC: Candida albicans, ATCC 10261, read-out: MFC. A digest of the protocol: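 Minimal fungicidal concentration for Candida. […] MFC is the lowest concentration allowing fewer than two colonies (99% killing).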

The test system of data set [10] is Candida albicans. The data set is described as follows: Antifungal activity against fluconazole-sensitive Candida albicans Fe40 at 35 degC after 48 hrs by broth microdilution test. It counts as functional. A digest of the protocol:
as §2

Data set [11] relates to Candida albicans. The experiment in a line: Antifungal activity against fluconazole-resistant Candida albicans isolated from oropharyngeal or vaginal disease patient after 48 hrs by broth microdilution test. It counts as functional.

For the molecule `Clc1ccc(COC(Cn2ccnc2)c2ccc(Cl)cc2Cl)cc1` (centres undefined) [ECONAZOLE], the values for the selectivity ratio in [1] and in data set [8] were 13.5 and 8.8, respectively. Moreover, the MFC (usually the lowest tested concentration that kills the fungus rather than only halting it) came to 2 µg/mL (≈ 5.24 µM) in the data set with Candida parapsilosis, 6 µg/mL (≈ 15.7 µM) against Arthrodermataceae [6] and 15 µg/mL (≈ 39.4 µM) in the data set with Candida albicans [9]. The MIC – broadly, the least concentration at which growth counts as inhibited – was 2 µg/mL (≈ 5.24 µM) with Candida parapsilosis, 2.1 µg/mL (≈ 5.5 µM) with Arthrodermataceae [2] and 4.3 µg/mL (≈ 11.3 µM) in the data set with Candida albicans [7]. The MIC50 – broadly, an inhibitory concentration at the 50% level, which refers to growth in some studies and to a panel of isolates in others – with Arthrodermataceae [2] amounted to 1 µg/mL (≈ 2.62 µM); in the data set with Candida albicans [7] it was 4 µg/mL (≈ 10.5 µM). For the same molecule, the MIC90 (usually an inhibitory concentration at the 90% level, which refers to growth in some studies and to a panel of isolates in others) came out at 4 µg/mL (≈ 10.5 µM) in the data set on Arthrodermataceae [2] and 8 µg/mL (≈ 21 µM) with Candida albicans [7]. For the same molecule, the MFC50 in the data set with Arthrodermataceae [3] stood at 4 µg/mL (≈ 10.5 µM); against Candida albicans [9], 16 µg/mL (≈ 41.9 µM). Further, the CC50 (commonly the concentration at which the toxic effect on the cells reaches its halfway point) at 24 h in [4] was found to be 70 µM; in [5] it was 108 µM. The MFC90 against Arthrodermataceae [6] was 8 µg/mL (≈ 21 µM); in the data set with Candida albicans [9] it was 32 µg/mL (≈ 83.8 µM).

Take `Cc1ccc(OC(CCn2ccnc2)c2ccc(F)cc2)cc1` (centres undefined): the MFC in the data set with Candida parapsilosis worked out at 32 µg/mL (≈ 103 µM); against Arthrodermataceae [6], 16 µg/mL (≈ 51.6 µM); in the data set on Candida albicans [9], 23 µg/mL (≈ 74.1 µM). The minimum inhibitory concentration (MIC) in the data set on Candida parapsilosis amounted to 4 µg/mL (≈ 12.9 µM); against Arthrodermataceae [2], 10 µg/mL (≈ 32.2 µM); in the data set on Candida albicans [10] it was 4 µg/mL (≈ 12.9 µM); with Candida albicans [7], 7 µg/mL (≈ 22.6 µM); against Candida albicans [11], 9.6 µg/mL (≈ 30.9 µM). The figures for the MIC50 in the data set with Arthrodermataceae [2] and with Candida albicans [7] were 8 µg/mL (≈ 25.8 µM) and 4 µg/mL (≈ 12.9 µM), respectively. Also, the results for the MIC90 in the data set with Arthrodermataceae [2] and in the data set on Candida albicans [7] were 16 µg/mL (≈ 51.6 µM) and 8 µg/mL (≈ 25.8 µM), respectively. Besides, the MFC50 against Arthrodermataceae [3] and against Candida albicans [9] was 16 µg/mL (≈ 51.6 µM) each time. In addition, the CC50 at 24 h in [4] worked out at 383 µM; in data set [5], 120 µM. The MFC90 worked out at 16 µg/mL (≈ 51.6 µM) in the data set with Arthrodermataceae [6] and 32 µg/mL (≈ 103 µM) against Candida albicans [9].

`Clc1ccc(OC(CCn2ccnc2)c2ccccc2)cc1` (centres undefined): the MFC in the data set on Candida parapsilosis came to 32 µg/mL (≈ 102 µM); against Arthrodermataceae [6], 25.6 µg/mL (≈ 81.8 µM); with Candida albicans [9], 10.3 µg/mL (≈ 32.9 µM). For the same molecule, the MIC with Candida parapsilosis was determined as 4 µg/mL (≈ 12.8 µM); against Arthrodermataceae [2], 18.4 µg/mL (≈ 58.8 µM); against Candida albicans [10] it was 2 µg/mL (≈ 6.39 µM); in the data set with Candida albicans [7], 3.3 µg/mL (≈ 10.5 µM); in the data set on Candida albicans [11], 6.4 µg/mL (≈ 20.5 µM). Further, the figures for the MIC50 with Arthrodermataceae [2] and with Candida albicans [7] were 16 µg/mL (≈ 51.2 µM) and 2 µg/mL (≈ 6.39 µM), respectively. Moreover, the MIC90 in the data set with Arthrodermataceae [2] was 32 µg/mL (≈ 102 µM); with Candida albicans [7], 4 µg/mL (≈ 12.8 µM). Moreover, the MFC50 against Arthrodermataceae [3] was determined as 16 µg/mL (≈ 51.2 µM); against Candida albicans [9], 8 µg/mL (≈ 25.6 µM). For the same molecule, the figures for the CC50 at 24 h in data set [4] and in data set [5] were 256 µM and 200 µM, respectively. Besides, the MFC90 with Arthrodermataceae [6] is 32 µg/mL (≈ 102 µM); in the data set with Candida albicans [9], 16 µg/mL (≈ 51.2 µM).

On to `Clc1ccc(C(CCn2ccnc2)Oc2ccc(Cl)cc2Cl)cc1` (centres undefined), for which the minimal fungicidal concentration (MFC) in the data set on Candida parapsilosis is 8 µg/mL (≈ 21 µM); in the data set on Arthrodermataceae [6], 11 µg/mL (≈ 28.8 µM); in the data set on Candida albicans [9], 5.12 µg/mL (≈ 13.4 µM). Also, the MIC amounted to 1 µg/mL (≈ 2.62 µM) in the data set with Candida parapsilosis; 9.8 µg/mL (≈ 25.7 µM) in the data set on Arthrodermataceae [2]; 2 µg/mL (≈ 5.24 µM) against Candida albicans [10]; 2.85 µg/mL (≈ 7.47 µM) with Candida albicans [7]; 6.4 µg/mL (≈ 16.8 µM) in the data set on Candida albicans [11]. For the same molecule, the MIC50 worked out at 8 µg/mL (≈ 21 µM) with Arthrodermataceae [2] and 2 µg/mL (≈ 5.24 µM) in the data set with Candida albicans [7]. Besides, the MIC90 was 16 µg/mL (≈ 41.9 µM) against Arthrodermataceae [2] and 4 µg/mL (≈ 10.5 µM) in the data set on Candida albicans [7]. Moreover, the MFC50 amounted to 8 µg/mL (≈ 21 µM) against Arthrodermataceae [3] and 4 µg/mL (≈ 10.5 µM) with Candida albicans [9]. In addition, the CC50 at 24 h is 68.8 µM in [4] and 172 µM in [5]. The MFC90 was determined as 16 µg/mL (≈ 41.9 µM) in the data set on Arthrodermataceae [6] and 8 µg/mL (≈ 21 µM) in the data set on Candida albicans [9].

As for `OC(Cn1cncn1)(Cn1cncn1)c1ccc(F)cc1F` [FLUCONAZOLE], the selectivity ratio in [1] was found to be 5.1; in data set [8], 6. Further, the results for the MFC in the data set on Candida parapsilosis and in the data set with Candida albicans [9] were 8 µg/mL (≈ 26.1 µM) and greater than 64 µg/mL, respectively. The MIC with Candida parapsilosis was determined as 0.5 µg/mL (≈ 1.63 µM); against Candida albicans [10] it was 0.25 µg/mL (≈ 0.816 µM); with Candida albicans [7], 15.3 µg/mL (≈ 50 µM); in the data set on Candida albicans [11], 128 µg/mL (≈ 418 µM). The cytotoxic concentration (CC50) at 24 h in data set [4] stood at 385 µM; in data set [5], 328 µM. The MIC50 in the data set on Candida albicans [7] turned out to be 2 µg/mL (≈ 6.53 µM). For the same molecule, in the data set on Candida albicans [7], the MIC90 was 64 µg/mL (≈ 209 µM).

The values are drawn from ChEMBL document CHEMBL1157464, “1-[(3-Aryloxy-3-aryl)propyl]-1H-imidazoles, new imidazoles with potent activity against Candida albicans and dermatophytes. Synthesis, structure-activity relationship, and molecular modeling studies” (J Med Chem, 2008).
